Experimental data: ChEMBL document CHEMBL2034831, “Quinazoline-tyrphostin as a new class of antitumor agents, molecular properties prediction, synthesis and biological testing” (Eur J Med Chem, 2012)

Experiments:
Type in all cases: functional, cell-based
MCF7 = assay: Cytotoxicity against human MCF7 cells after 3 days by MTT assay; conditions: MCF7, 72 h
In short: (§1)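 Cells kept in RPMI-1640 with 10% calf serum. Exponentially growing cells seeded at 4 × 10⁴ cells/mL, then medium replaced with fresh medium holding test compound (controls got solvent only). After incubation, MTT added for a further 4 h at 37 °C and formazan dissolved in DMSO. Read by OD. %inhibition = (OD control − OD test)/OD control × 100. Compounds giving ≥70% inhibition in a one-dose prescreen were serially diluted (0.06–0.002 range) for IC50.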

HepG2 = assay: Cytotoxicity against human HepG2 cells after 3 days by MTT assay; conditions: HepG2, 72 h; in short: as §1
HeLa = assay: Cytotoxicity against human HeLa cells after 3 days by MTT assay; conditions: 72 h; in short: as §1

Cc1ccc2nc(C)n(NC(=O)CC#N)c(=O)c2c1
IC50 (MCF7): 40 µM | IC50 (HepG2): 55 µM | IC50 (HeLa): 30 µM

Cc1ccc2nc(C)n(NC(=O)/C(C#N)=C/c3ccccc3)c(=O)c2c1
IC50 (MCF7): 9 µM | IC50 (HepG2): 14 µM | IC50 (HeLa): 13 µM

Cc1ccc(/C=C(\C#N)C(=O)Nn2c(C)nc3ccc(C)cc3c2=O)cc1
IC50 (MCF7): 10 µM | IC50 (HepG2): 12 µM | IC50 (HeLa): 9 µM

Cc1ccc2nc(C)n(NC(=O)/C(C#N)=C/c3ccc(Cl)cc3)c(=O)c2c1
IC50 (MCF7): 12 µM | IC50 (HepG2): 9 µM | IC50 (HeLa): 12 µM

Cc1ccc2nc(C)n(NC(=O)/C(C#N)=C/c3ccc([N+](=O)[O-])cc3)c(=O)c2c1
IC50 (MCF7): 12 µM | IC50 (HepG2): 10 µM | IC50 (HeLa): 15 µM

Cc1ccc2nc(C)n(NC(=O)/C(C#N)=C/c3cccc(O)c3)c(=O)c2c1
IC50 (MCF7): 15 µM | IC50 (HepG2): 14 µM | IC50 (HeLa): 14 µM

Cc1ccc2nc(C)n(NC(=O)/C(C#N)=C/c3ccc(O)cc3)c(=O)c2c1
IC50 (MCF7): 14 µM | IC50 (HepG2): 13 µM | IC50 (HeLa): 13 µM

Cc1ccc2nc(C)n(NC(=O)/C(C#N)=C/c3ccc(O)c(O)c3)c(=O)c2c1
IC50 (MCF7): 8 µM | IC50 (HepG2): 8 µM | IC50 (HeLa): 8 µM

Cc1ccc2nc(C)n(NC(=O)c3cc4ccccc4oc3=N)c(=O)c2c1
IC50 (MCF7): 17 µM | IC50 (HepG2): 23 µM | IC50 (HeLa): 38 µM

Cc1ccc2nc(C)n(-n3c(N)cc(N)c(C#N)c3=O)c(=O)c2c1
IC50 (MCF7): 10 µM | IC50 (HepG2): 17 µM | IC50 (HeLa): 15 µM

Cc1ccc2nc(C)n(-n3c(O)cc(N)c(C#N)c3=O)c(=O)c2c1
IC50 (MCF7): 26 µM | IC50 (HepG2): 41 µM | IC50 (HeLa): 45 µM

Cc1ccc2nc(C)n(-n3c(N)c(C#N)c(-c4ccccc4)c(C#N)c3=O)c(=O)c2c1
IC50 (MCF7): 8 µM | IC50 (HepG2): 10 µM | IC50 (HeLa): 5 µM

CCOC(=O)c1c(-c2ccccc2)c(C#N)c(=O)n(-n2c(C)nc3ccc(C)cc3c2=O)c1N
IC50 (MCF7): 17 µM | IC50 (HepG2): 52 µM | IC50 (HeLa): 21 µM

Cc1ccc2nc(C)n(NC(=O)c3sc(N)c(C#N)c3N)c(=O)c2c1
IC50 (MCF7): 10 µM | IC50 (HepG2): 15 µM | IC50 (HeLa): 15 µM

CCOC(=O)c1c(N)sc(C(=O)Nn2c(C)nc3ccc(C)cc3c2=O)c1N
IC50 (MCF7): 16 µM | IC50 (HepG2): 22 µM | IC50 (HeLa): 23 µM

Cc1ccc2nc(C)n(NC(=O)c3sc4c(c3N)CCCC4)c(=O)c2c1
IC50 (MCF7): 18 µM | IC50 (HepG2): 22 µM | IC50 (HeLa): 31 µM

Cc1ccc2nc(C)n(NC(=O)c3sc(=S)n(-c4ccccc4)c3N)c(=O)c2c1
IC50 (MCF7): 13 µM | IC50 (HepG2): 27 µM | IC50 (HeLa): 35 µM

Cc1ccc2nc(C)n(NC(=O)c3sc(=S)n(Cc4ccccc4)c3N)c(=O)c2c1
IC50 (MCF7): 10 µM | IC50 (HepG2): 32 µM | IC50 (HeLa): 26 µM

Cc1ccc2nc(C)n(NC(=O)/C(C#N)=N/Nc3ccccc3)c(=O)c2c1
IC50 (MCF7): 19 µM | IC50 (HepG2): 12 µM | IC50 (HeLa): 79 µM

Cc1ccc2nc(C)n(NC(=O)/C(C#N)=N/Nc3ccc(S(N)(=O)=O)cc3)c(=O)c2c1
IC50 (MCF7): 9 µM | IC50 (HepG2): 9 µM | IC50 (HeLa): 12 µM

COc1cccc2c1C(=O)c1c(O)c3c(c(O)c1C2=O)C[C@@](O)(C(=O)CO)C[C@@H]3O[C@H]1C[C@H](N)[C@H](O)[C@H](C)O1 [DOXORUBICIN]
IC50 (HepG2): 9 µM | IC50 (HeLa): 8 µM
